Experimental data published in ChEMBL document CHEMBL3124893 (J Med Chem, 2014).

Experiments:
[1] = target: T1, Adenosine receptor A1 (Homo sapiens) (UniProt P30542); test: Displacement of [3H]-R-PIA from recombinant human adenosine A1 receptor expressed in CHO cells at 10 uM after 60 mins by scintillation counting analysis relative to control; assay type: cell-based
T1 sequence (whole entry): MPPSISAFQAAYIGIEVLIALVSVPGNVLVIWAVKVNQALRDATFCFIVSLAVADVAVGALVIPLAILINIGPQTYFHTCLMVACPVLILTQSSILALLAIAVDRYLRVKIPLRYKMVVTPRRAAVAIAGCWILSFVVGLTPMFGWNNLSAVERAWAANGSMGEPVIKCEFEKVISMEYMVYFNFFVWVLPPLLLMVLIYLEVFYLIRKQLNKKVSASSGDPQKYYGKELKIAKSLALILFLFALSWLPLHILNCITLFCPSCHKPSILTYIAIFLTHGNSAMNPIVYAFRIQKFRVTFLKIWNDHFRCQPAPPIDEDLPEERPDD

Adenosine receptor A2a [2] = target: T2, Adenosine receptor A2a (Homo sapiens, UniProt P29274); test: Displacement of [3H]-CGS21680 from human adenosine A2A receptor expressed in HEK293 cells at 10 uM after 60 mins by scintillation counting analysis relative to control; assay type: cell-based
Method in brief: (§1)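 HEK-293 hA2AAR membranes (20 μg) incubated 60 min at 25 °C with 15 nM [3H]CGS21680 and increasing ligand concentrations in 50 mM Tris·HCl pH 7.4, 10 mM MgCl2. Nonspecific binding defined with 10 μM NECA. GF/B filtration, scintillation counting. Ki by Cheng–Prusoff. For weak binders, percent inhibition measured at 10 μM, 3–5 duplicate determinations.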

Adenosine receptor A3 [3] = target: T3, Adenosine receptor A3 (Homo sapiens, UniProt P0DMS8); test: Displacement of [125I]-I-AB-MECA from recombinant human adenosine A3 receptor expressed in CHO cells after 60 mins by gamma counting analysis; assay type: cell-based
T3 sequence (P0DMS8 whole entry): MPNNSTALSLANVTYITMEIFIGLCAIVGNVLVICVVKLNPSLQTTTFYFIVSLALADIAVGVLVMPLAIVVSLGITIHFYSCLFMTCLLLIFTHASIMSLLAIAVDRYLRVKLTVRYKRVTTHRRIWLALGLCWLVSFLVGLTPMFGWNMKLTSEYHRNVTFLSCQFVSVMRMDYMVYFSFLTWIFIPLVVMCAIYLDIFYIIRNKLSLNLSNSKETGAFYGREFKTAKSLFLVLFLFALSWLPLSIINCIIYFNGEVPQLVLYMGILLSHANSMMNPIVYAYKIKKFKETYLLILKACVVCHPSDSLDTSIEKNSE

Adenosine receptor A3 [4] = target: T4, Adenosine receptor A3 (Rattus norvegicus, UniProt P28647); test: Displacement of [125I]-I-AB-MECA from rat adenosine A3 receptor expressed in RBL-2H3 cells after 60 mins by gamma counting analysis; assay type: cell-based
T4 sequence (P28647 whole entry): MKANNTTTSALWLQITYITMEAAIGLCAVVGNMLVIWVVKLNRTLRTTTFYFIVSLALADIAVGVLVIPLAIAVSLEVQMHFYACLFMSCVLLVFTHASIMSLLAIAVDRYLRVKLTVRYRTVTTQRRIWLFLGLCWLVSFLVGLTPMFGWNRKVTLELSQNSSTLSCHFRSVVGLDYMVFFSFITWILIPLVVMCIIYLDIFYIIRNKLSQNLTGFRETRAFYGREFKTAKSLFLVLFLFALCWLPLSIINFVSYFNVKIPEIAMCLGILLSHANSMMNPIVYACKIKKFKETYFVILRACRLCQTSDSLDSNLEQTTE

[5] = Antifibrotic activity in C57BL6/J mouse Prox24 cells assessed as inhibition of TGF-beta1-induced COL1A1 mRNA expression incubated for 1 hr followed by TGF-beta1 challenge measured after 6 hrs by real-time PCR analysis; assay type: functional
Method in brief: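 mProx24 immortalized proximal tubular cells from C57BL6/J mouse kidneys in DMEM, 10% FCS, 37 °C, 5% CO2. Growth-arrested 24 h in 0.15% FCS. Pretreated 1 h with compound in DMEM/0.15% FCS (DMSO stocks 50, 20, 10, 1 mM), then human TGF-β1 5 ng/mL for 6 h. COL1A1 mRNA expressed relative to TGF-β1 alone (1.0). Mean ± SE of three experiments.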

[6] = target: T5, Adenosine receptor A3 (Homo sapiens) (UniProt P0DMS8); test: Antagonist activity at recombinant human adenosine A3 receptor expressed in CHO cells assessed as forskolin-induced intracellular cAMP production preincubated for 45 mins followed by forskolin challenge measured after 15 mins by liquid scintillation counting analysis in presence of rolipram and adenosine deaminase relative to NECA; assay type: functional, cell-based; parameters: scale not given: the % may be the effect or the level left
T5 sequence (whole entry): T3 sequence (P0DMS8 whole entry)
Method in brief: (§2)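 CHO cells stably expressing hA3AR, plated 24 h, washed in DMEM/50 mM HEPES pH 7.4, treated with agonists and/or test compounds plus rolipram 10 μM and adenosine deaminase 3 U/mL. Forskolin 10 μM added after 45 min, incubation continued 15 min. Lysed in 0.1 M HCl. cAMP quantified by [3H]cAMP (2 nM)–PKA competitive binding, GF/C filtration, scintillation counting. Expressed relative to NECA full agonist (100%). Curves from three determinations.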

Adenosine receptor A2a [7] = target: T2, Adenosine receptor A2a; test: Displacement of [3H]-CGS21680 from human adenosine A2A receptor expressed in HEK293 cells after 60 mins by scintillation counting analysis; assay type: cell-based; method in brief: as §1
Adenosine receptor A1 = target: T6, Adenosine receptor A1 (Homo sapiens, UniProt P30542); test: Displacement of [3H]-R-PIA from recombinant human adenosine A1 receptor expressed in CHO cells after 60 mins by scintillation counting analysis; assay type: cell-based
T6 sequence (P30542 whole entry): T1 sequence (whole entry)

[8] = target: T7, Adenosine receptor A2b (Homo sapiens) (UniProt P29275); test: Agonist activity at recombinant human adenosine A2B receptor expressed in CHO cells assessed as activation of intracellular cAMP production at 10 uM in presence of rolipram and adenosine deaminase relative to NECA; assay type: functional, cell-based
T7 sequence (whole entry): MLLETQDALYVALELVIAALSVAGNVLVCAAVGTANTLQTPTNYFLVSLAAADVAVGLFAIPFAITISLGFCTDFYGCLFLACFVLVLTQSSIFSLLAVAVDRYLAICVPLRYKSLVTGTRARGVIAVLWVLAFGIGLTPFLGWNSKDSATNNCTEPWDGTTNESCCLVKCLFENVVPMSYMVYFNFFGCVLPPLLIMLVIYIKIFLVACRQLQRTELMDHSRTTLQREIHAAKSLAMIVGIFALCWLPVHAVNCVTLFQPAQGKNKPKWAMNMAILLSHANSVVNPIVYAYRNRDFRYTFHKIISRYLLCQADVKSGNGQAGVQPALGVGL
Method in brief: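 CHO cells stably expressing hA2BAR, plated 24 h, washed in DMEM with 50 mM HEPES pH 7.4, then exposed to compounds with rolipram 10 μM and adenosine deaminase 3 U/mL (no forskolin). Lysed in 0.1 M ice-cold HCl. cAMP measured by competitive binding of [3H]cAMP (2 nM) to protein kinase A against a 0–16 pmol standard curve, filtration, scintillation counting.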

Adenosine receptor A3 [9] = target: T3, Adenosine receptor A3; test: (§3) Partial agonist activity at recombinant human adenosine A3 receptor expressed in CHO cells assessed as […] of forskolin-induced intracellular cAMP production preincubated for 45 mins followed by forskolin challenge measured after 15 mins by liquid scintillation counting analysis in presence of rolipram and adenosine deaminase; assay type: functional, cell-based; method in brief: as §2
[10] = target: T5, Adenosine receptor A3 (Homo sapiens); test: as §3, with “production at 10 uM” for “production”, “deaminase relative to NECA” for “deaminase”; assay type: functional, cell-based; method in brief: as §2

T2 sequence (P29274 whole entry): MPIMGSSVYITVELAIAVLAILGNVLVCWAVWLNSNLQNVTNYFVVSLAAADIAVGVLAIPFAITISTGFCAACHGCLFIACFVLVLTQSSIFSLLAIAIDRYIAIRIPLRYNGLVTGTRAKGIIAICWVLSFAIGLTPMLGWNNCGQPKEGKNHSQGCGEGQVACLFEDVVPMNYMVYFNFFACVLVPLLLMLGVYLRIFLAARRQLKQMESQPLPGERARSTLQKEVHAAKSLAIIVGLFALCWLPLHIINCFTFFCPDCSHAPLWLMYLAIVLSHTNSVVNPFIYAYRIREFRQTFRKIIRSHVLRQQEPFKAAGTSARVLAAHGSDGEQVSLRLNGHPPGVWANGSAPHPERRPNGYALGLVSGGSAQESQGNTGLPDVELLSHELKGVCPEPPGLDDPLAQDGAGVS

inhibition [1]	inhibition (Adenosine receptor A2a [2])	Ki (Adenosine receptor A3 [3])	Ki (Adenosine receptor A3 [4])	IC50 [5]	Activity [6]	Ki (Adenosine receptor A2a [7])	Ki (Adenosine receptor A1)	Activity [8]	EC50 (Adenosine receptor A3 [9])	max activation [10]	SMILES
21%	27%	16 nM	43 nM	3170 nM							CCCCC#Cc1nc(NCc2cccc(F)c2)c2ncn([C@H]3[C@H](O)[C@H](O)[C@@H]4C[C@@H]43)c2n1
48%		12 nM	26 nM	7880 nM	< 5%	2530 nM					CCCCC#Cc1nc(NCc2cccc(I)c2)c2ncn([C@H]3[C@H](O)[C@H](O)[C@@H]4C[C@@H]43)c2n1
		9.2 nM	39 nM	11800 nM		2200 nM	2170 nM				CCCCC#Cc1nc(NC2CC2)c2ncn([C@H]3[C@H](O)[C@H](O)[C@@H]4C[C@@H]43)c2n1
29%		16.2 nM	65 nM	6120 nM		100 nM					CCCCC#Cc1nc(N)c2ncn([C@H]3[C@H](O)[C@H](O)[C@@H]4C[C@@H]43)c2n1
14%		4.9 nM	231 nM	830 nM		7490 nM		15.7%	45.8 nM	29.1%	CCCCC#Cc1nc(NC)c2ncn([C@H]3[C@H](O)[C@H](O)[C@@H]4C[C@@H]43)c2n1
19%		7.8 nM	10.7 nM	2870 nM	< 5%	3310 nM					CCCCC#Cc1nc(NCc2cccc(Cl)c2)c2ncn([C@H]3[C@H](O)[C@H](O)[C@@H]4C[C@@H]43)c2n1
31%		6.7 nM	176 nM	840 nM		2860 nM					CCCCC#Cc1nc(NCC)c2ncn([C@H]3[C@H](O)[C@H](O)[C@@H]4C[C@@H]43)c2n1
38%		8.6 nM	59 nM	10400 nM	< 5%	3150 nM					CCCCC#Cc1nc(NCc2cccc(Br)c2)c2ncn([C@H]3[C@H](O)[C@H](O)[C@@H]4C[C@@H]43)c2n1
		160 nM	58 nM	> 50000 nM		1760 nM	1580 nM				CCCCC#Cc1nc(NC2CCCC2)c2ncn([C@H]3[C@H](O)[C@H](O)[C@@H]4C[C@@H]43)c2n1
